Ki and IC50 data for 8 molecules are collected here from ChEMBL document CHEMBL2169809, “Identification of high-affinity P2Y₁₂ antagonists based on a phenylpyrazole glutamic acid piperazine backbone” (J Med Chem, 2012).

One experiment deals with P2Y purinoceptor 12 (Homo sapiens, UniProt Q9H244). The experiment is described as follows: Displacement of [33P]2-MeS-ADP from human recombinant P2Y12 receptor expressed in CHO cell membranes by scintillation counting method.
P2Y purinoceptor 12, sequence (Q9H244 whole entry): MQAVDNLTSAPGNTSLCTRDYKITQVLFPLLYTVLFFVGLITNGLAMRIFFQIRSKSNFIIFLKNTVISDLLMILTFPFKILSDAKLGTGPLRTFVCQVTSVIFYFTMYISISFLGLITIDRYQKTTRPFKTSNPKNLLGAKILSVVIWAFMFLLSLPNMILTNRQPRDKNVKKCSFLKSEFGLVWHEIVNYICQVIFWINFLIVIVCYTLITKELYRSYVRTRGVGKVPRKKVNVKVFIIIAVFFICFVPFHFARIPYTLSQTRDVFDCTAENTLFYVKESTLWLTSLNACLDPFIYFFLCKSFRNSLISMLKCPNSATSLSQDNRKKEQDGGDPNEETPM
As usually defined, the Ki is a measure of affinity in units of concentration, obtained from inhibition or displacement. Take `CCOC(=O)N1CCN(C(=O)[C@H](CCC(=O)O)NC(=O)c2cc(OCC(=O)N3CCC[C@H]3C(=O)N3CCCCC3)n(-c3ccccc3)n2)CC1`: the Ki was determined as 0.056 µM.
The same measure, in the same setting: in the case of `CCCCOC(=O)NC1CCN(C(=O)[C@H](CCC(=O)O)NC(=O)c2cc(OCC(=O)N3CCC[C@H]3C(=O)NC3CCC3)n(-c3ccccc3)n2)CC1` it was 0.022 µM; in that of `CCCNC(=O)[C@@H]1CCCN1C(=O)COc1cc(C(=O)N[C@@H](CCC(=O)O)C(=O)N2CCN(C(=O)OCC)CC2)nn1-c1ccccc1`, 0.066 µM.
On the same count and under the same terms, in the case of `CCOC(=O)N1CCN(C(=O)[C@H](CCC(=O)O)NC(=O)c2cc(OCC(=O)N3CCC[C@H]3C(=O)NC(C)(C)C)n(-c3ccccc3)n2)CC1` it was 0.041 µM; in that of `CCOC(=O)N1CCN(C(=O)[C@H](CCC(=O)O)NC(=O)c2cc(OCC(=O)N3CCC[C@H]3C(=O)NC3CCCC3)n(-c3ccccc3)n2)CC1`, 0.02 µM; in that of `CCOC(=O)COc1cc(C(=O)N[C@@H](CCC(=O)O)C(=O)N2CCN(C(=O)OCC)CC2)nn1-c1ccccc1`, 0.372 µM.
On the same count and under the same terms, the value for `CCOC(=O)N1CCN(C(=O)[C@H](CCC(=O)O)NC(=O)c2cc(OCC(=O)C(C)(C)C)n(-c3ccccc3)n2)CC1` was 0.242 µM.
Take `CCOC(=O)N1CCN(C(=O)[C@H](CCC(=O)O)NC(=O)c2cc(OCC(=O)C3CC3)n(-c3ccccc3)n2)CC1`: the inhibition constant Ki stood at 0.249 µM.

The subject of a further experiment is Platelet. Kind of experiment: Inhibition of ADP-stimulated platelet aggregation in human platelet rich plasma by 96-well format based turbidimetric method. The experiment is classed as functional. Put shortly: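 Citrated (ACD-A) donor blood was spun at 150g for 15 min at room temperature to give PRP. PRP was adjusted with PPP to 3 × 10^8 platelets/mL. Compound, diluted in NaCl, was preincubated with hPRP for 5 min before ADP was added.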
For orientation: IC50 means the concentration at which inhibition is half-maximal. Read a high IC50 as a need for much substance. Molecule `CCOC(=O)N1CCN(C(=O)[C@H](CCC(=O)O)NC(=O)c2cc(OCC(=O)N3CCC[C@H]3C(=O)N3CCCCC3)n(-c3ccccc3)n2)CC1` showed a concentration for half-maximal inhibition (IC50) of 0.07 µM.
Still for that read-out and setting: in the case of `CCCCOC(=O)NC1CCN(C(=O)[C@H](CCC(=O)O)NC(=O)c2cc(OCC(=O)N3CCC[C@H]3C(=O)NC3CCC3)n(-c3ccccc3)n2)CC1` it was 0.055 µM.
On the same count and under the same terms, in the case of `CCCNC(=O)[C@@H]1CCCN1C(=O)COc1cc(C(=O)N[C@@H](CCC(=O)O)C(=O)N2CCN(C(=O)OCC)CC2)nn1-c1ccccc1` it was 0.058 µM; in that of `CCOC(=O)N1CCN(C(=O)[C@H](CCC(=O)O)NC(=O)c2cc(OCC(=O)N3CCC[C@H]3C(=O)NC(C)(C)C)n(-c3ccccc3)n2)CC1`, 0.017 µM; in that of `CCOC(=O)N1CCN(C(=O)[C@H](CCC(=O)O)NC(=O)c2cc(OCC(=O)N3CCC[C@H]3C(=O)NC3CCCC3)n(-c3ccccc3)n2)CC1`, 0.013 µM.
On the same count and under the same terms, the value for `CCOC(=O)COc1cc(C(=O)N[C@@H](CCC(=O)O)C(=O)N2CCN(C(=O)OCC)CC2)nn1-c1ccccc1` was 2.25 µM; that for `CCOC(=O)N1CCN(C(=O)[C@H](CCC(=O)O)NC(=O)c2cc(OCC(=O)C(C)(C)C)n(-c3ccccc3)n2)CC1` was 3.73 µM.
With `CCOC(=O)N1CCN(C(=O)[C@H](CCC(=O)O)NC(=O)c2cc(OCC(=O)C3CC3)n(-c3ccccc3)n2)CC1`, inhibition was half-maximal at 2.6 µM (IC50).

The next experiment concerns Platelet. The experiment is described as follows: Inhibition of ADP-stimulated platelet aggregation in human platelet rich plasma by light transmission aggregometry based Born method. The experiment is classed as functional, cell-based.
`CCOC(=O)N1CCN(C(=O)[C@H](CCC(=O)O)NC(=O)c2cc(OCC(=O)N3CCC[C@H]3C(=O)N3CCCCC3)n(-c3ccccc3)n2)CC1`: the 50% inhibitory concentration (IC50) stood at 0.073 µM.
`CCCCOC(=O)NC1CCN(C(=O)[C@H](CCC(=O)O)NC(=O)c2cc(OCC(=O)N3CCC[C@H]3C(=O)NC3CCC3)n(-c3ccccc3)n2)CC1` registered a half-inhibitory concentration (IC50) of 0.12 µM.
Still for that read-out and setting: in the case of `CCCNC(=O)[C@@H]1CCCN1C(=O)COc1cc(C(=O)N[C@@H](CCC(=O)O)C(=O)N2CCN(C(=O)OCC)CC2)nn1-c1ccccc1` it was 0.091 µM; in that of `CCOC(=O)N1CCN(C(=O)[C@H](CCC(=O)O)NC(=O)c2cc(OCC(=O)N3CCC[C@H]3C(=O)NC(C)(C)C)n(-c3ccccc3)n2)CC1`, 0.07 µM; in that of `CCOC(=O)N1CCN(C(=O)[C@H](CCC(=O)O)NC(=O)c2cc(OCC(=O)N3CCC[C@H]3C(=O)NC3CCCC3)n(-c3ccccc3)n2)CC1`, 0.038 µM.
The same measure, in the same setting: in the case of `CCOC(=O)COc1cc(C(=O)N[C@@H](CCC(=O)O)C(=O)N2CCN(C(=O)OCC)CC2)nn1-c1ccccc1` it was 2.48 µM; in that of `CCOC(=O)N1CCN(C(=O)[C@H](CCC(=O)O)NC(=O)c2cc(OCC(=O)C(C)(C)C)n(-c3ccccc3)n2)CC1`, 2.46 µM.
The same measure, in the same setting: the value for `CCOC(=O)N1CCN(C(=O)[C@H](CCC(=O)O)NC(=O)c2cc(OCC(=O)C3CC3)n(-c3ccccc3)n2)CC1` was 2.51 µM.
